# From PubChem
# Shown are actives, neighbours in structure and some others; about 1.9% of the full set was active somewhere.
# Calb FLC = C. albicans growth modulation with fluconazole | growth inhibition, % (concentration not given with the values) | AID 1979 | C. albicans CaCi-2 (fluconazole-resistant clinical isolate) + fluconazole, Alamar Blue growth, 48 h | 300,000 compounds, 0.57% hits;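 active = growth inhibition above about 58% in most replicates, limit read from the data, passing the limit was not always enough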;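 also: all wells also contain fluconazole at 8 µg/ml as a sub-toxic cotreatment; 0% = median of DMSO wells and 100% = median of geldanamycin control wells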
# GAA850 FXN act = frataxin GAA850 promoter activation; HEK293 lucGAA850 FXN promoter luciferase reporter, 24 h; percent of 10 µM SAHA response; activation, % at 6 µM; 360,000 compounds, 0.56% hits; AID 540364;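 active = activation above the average of all compounds screened plus 3 SD, cutoff fixed separately per campaign, cut at about 7.5% in these data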;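 also: 0% = DMSO wells and 100% = 10 µM SAHA wells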
# procasp7 counter = activates human procaspase-7, counter-screen for procaspase-3 activators; recombinant procaspase-7, Ac-DEVD-pNA absorbance 405 nm; D23A/D198A/D206A triple mutant, cannot self-cleave; scale: DMSO 0, 5 µM enzyme 100; activation, % at 8.5 µM; 330,000 compounds, 0.093% hits; AID 463210;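 active = percent activation above the screen-wide mean plus 3 SD, cut at about 25% in these data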
#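 System: Uncleavable procaspase-7 mutant enzyme; Amount: 2 µM procaspase-7 mutant as dispensed; Schedule: 1 h compound preincubation, 2 h substrate cleavage, 25 °C; Measured by: 405 nm absorbance of p-nitroaniline; Evaluation: percent activation from buffer-corrected 0–120 min absorbance change; Control set: low DMSO alone, high DMSO plus 5 µM PC-7.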
# proCasp3 act = procaspase-3 (human) activation; 330,000 compounds, 0.11% hits; recombinant procaspase-3 D3A, Ac-DEVD-pNA absorbance 405 nm; activation, % at 8.5 µM; AID 463141; P42574;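 active = activation above the mean of all tested compounds plus 3 SD, cut at about 21% in these data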;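 also: 0% = DMSO alone and 100% = DMSO wells spiked with extra 5 µM PC-3 D3A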
#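 Test system: Procaspase-3 D3A mutant, all three cleavage aspartates alanine | Dosing: Single dose, 8.5 µM nominal compound, 0.8% DMSO | Schedule: 1 h preincubation, 2 h reaction | Technique: 405 nm absorbance of p-nitroaniline, reads at 0 and 120 min | Repeats: One well per compound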
# HIF act = HIF pathway transcriptional activation. U2OS HRE-luciferase reporter, luminescence; normalized: DMSO 0%, desferrioxamine 100%. 300,000 compounds, 0.32% hits. activation, % at 7.5 µM (by protocol);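 active = mean activation of at least 10% of the iron chelator positive control signal, with at least half of replicates also reaching 10%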
# Neddylation inh = cullin neddylation inhibition. AID 651699. inhibition, % at 25 µM. 360,000 compounds, 0.58% hits. TR-FRET cullin neddylation, biochemical. P61081+Q13564; in the data active = inhibition above about 36%
# Target sequence (P61081 whole entry, looked up): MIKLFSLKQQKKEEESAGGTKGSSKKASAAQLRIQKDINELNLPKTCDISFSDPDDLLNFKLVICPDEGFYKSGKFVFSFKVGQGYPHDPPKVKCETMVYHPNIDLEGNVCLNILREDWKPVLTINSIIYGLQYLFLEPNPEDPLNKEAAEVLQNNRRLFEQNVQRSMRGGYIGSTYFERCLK
# Target sequence (Q13564 whole entry, looked up): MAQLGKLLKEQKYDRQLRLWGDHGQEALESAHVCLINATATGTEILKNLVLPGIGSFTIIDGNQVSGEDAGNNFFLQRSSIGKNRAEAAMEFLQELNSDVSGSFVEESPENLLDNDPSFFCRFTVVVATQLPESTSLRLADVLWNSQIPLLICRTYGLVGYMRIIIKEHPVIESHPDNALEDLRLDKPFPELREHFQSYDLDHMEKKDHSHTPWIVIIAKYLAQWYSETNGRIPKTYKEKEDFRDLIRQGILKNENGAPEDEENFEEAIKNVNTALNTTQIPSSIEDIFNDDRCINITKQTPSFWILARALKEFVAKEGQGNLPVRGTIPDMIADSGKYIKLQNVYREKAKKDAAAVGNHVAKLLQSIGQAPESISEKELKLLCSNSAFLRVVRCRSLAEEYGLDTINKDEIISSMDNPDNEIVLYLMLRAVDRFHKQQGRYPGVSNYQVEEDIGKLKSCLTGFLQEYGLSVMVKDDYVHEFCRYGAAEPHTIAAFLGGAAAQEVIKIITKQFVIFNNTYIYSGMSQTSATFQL
# The depositor's hits bear a star; . = not tested or not shown.
SMILES,Calb FLC,GAA850 FXN act,procasp7 counter,proCasp3 act,HIF act,Neddylation inh
O=C(NCCc1csc(-c2cccc(F)c2)n1)c1ccco1,-12.9,1.1,9.1,-2.1,16.0*,9.8
CCCC(=O)N1CCCC1(C)C(=O)N(C)Cc1cccc2ccccc12 (stereo not drawn),.,-5.3,.,.,.,-3.7
C(=N\Nc1nc2ccccc2[nH]1)/c1ccccc1,-3.5,4.4,3.3,6.1,4.5,17.9
Cc1c(CCOC(=O)CC23CC4CC(CC(C4)C2)C3)sc[n+]1Cc1ccccc1,99.8*,0.5,1.3,5.6,0.1,-6.0
COC(=O)c1sccc1-c1ccc(C(=O)Nc2cccc(Cl)c2)o1,-2.8,8.3*,-39.5,-14.2,2.1,.
CCCCOCCCNC(=O)C[C@@H]1C[C@@]2(C(=O)OC)CC(C)(C)CC=C2N(Cc2ccco2)C1=O,.,.,.,.,.,-20.9
CC(=O)c1cccc(NC(=O)CN(C)S(=O)(=O)c2cccc3nsnc23)c1,0.5,-0.8,1.7,7.9,13.8*,-47.2
COc1ccc(C(CC(=O)Nc2cc(OC)cc(OC)c2)n2cccc2)cc1 (stereo not drawn),17.7,0.3,0.7,-2.2,-0.2,0.5
CC(C)(C)NC(=O)CN(Cc1cccs1)C(=O)CNS(=O)(=O)c1ccc(F)cc1,2.5,-0.1,8.7,2.4,0.5,9.4
Cn1c(/C=C/c2cccc([N+](=O)[O-])c2)c([N+](=O)[O-])c(=O)n(C)c1=O,94.3*,-1.6,10.2,6.8,-0.1,-12.9
Cc1ccccc1NC(=O)C(C)OC(=O)C1CCCO1 (stereo not drawn),.,1.2,.,.,.,-7.4
CC(C)(C)c1ccc(OCc2ccc(C(=O)N/N=C/c3ccc(O)c(O)c3)cc2)cc1,63.1*,0.0,7.2,0.7,2.9,15.1
O=C(c1nc2nc(-c3ccccc3)cc(C(F)(F)F)n2n1)N1CCOCC1,13.9,1.9,3.4,-2.7,-0.7,-1.9
CNC(=S)N/N=C/c1ccc(-c2ccc(Cl)c([N+](=O)[O-])c2)o1,84.7*,-1.2,-2.4,0.5,0.3,-22.4
CCC1CCc2sc(C(=O)NCc3ccccn3)cc2C1 (stereo not drawn),-15.2,5.0,4.3,-8.2,21.9*,-41.6
O=c1[nH]c(N/N=C/c2cc3c(cc2[N+](=O)[O-])OCO3)nc2ccccc12,4.8,1.9,3.2,-5.5,-0.2,-10.4
CC1(O)CC(C)(C)C(C#N)C(=O)N1 (stereo not drawn),.,1.2,.,.,.,-3.4
Cc1ccc(C)c(N=Nc2ccc(O)c3ncccc23)c1,107.9*,0.4,13.2,8.2,2.5,-29.1
CCOc1ncccc1C(=O)OCC(=O)N1CCN(S(=O)(=O)c2ccc(Cl)cc2)CC1,-0.2,-0.7,-2.7,6.4,0.0,1.4
Nc1nc2c(ncn2[C@@H]2O[C@H](CNCc3ccc4ncccc4c3)[C@@H](O)[C@H]2O)c(=O)[nH]1,.,.,.,.,.,32.1
O=C(N/C(=C/c1cccs1)c1nc2ccccc2[nH]1)c1ccccc1,1.0,-4.3,-23.4,-14.4,0.1,28.2
Cc1ccc(S(=O)(=O)NC(=O)C2(C)CCN2C(=O)C2CCCCC2)nc1 (stereo not drawn),.,0.4,.,.,.,9.7
CNc1ccc(OC)cc1-n1cnc(-c2ccc([N+](=O)[O-])cc2)c1,101.3*,0.6,-8.3,6.7,-25.3,-19.7
c1ccc(-c2nc(-c3ccccn3)no2)cc1,-5.9,-4.5,3.6,2.1,0.5,-1.0
COc1ccc(C(CC(=O)Nc2ccccc2OC)n2cccc2)cc1 (stereo not drawn),8.1,1.1,2.9,2.4,152.3*,3.5
SMILES,Calb FLC,GAA850 FXN act,procasp7 counter,proCasp3 act,HIF act,Neddylation inh
CC(=O)Nc1ccc(S(=O)(=O)Nc2nc3ccccc3nc2Nc2cccc(O)c2)cc1,6.6,-0.6,2.1,-0.9,0.1,45.7*
COc1ccc(C(=O)NCC2CCCO2)cc1OC (stereo not drawn),0.8,0.2,-1.6,0.2,0.0,-2.3
Cc1nc(C(=O)NCCO)cc2c1[nH]c1ccccc12,3.0,3.9,.,.,0.5,38.5
O=C(O)c1cnc(-c2ccccc2)nc1Sc1ccccc1Cl,96.0*,-2.1,3.8,7.7,-0.1,-62.7
COc1ccc(S(=O)(=O)N2CC=C(c3ccccc3)CC2)cc1OC,.,1.7,.,.,.,2.6
O=S(=O)(NCC(c1ccco1)N1CCN(c2ccc(F)cc2)CC1)c1ccc2c(c1)OCCO2 (stereo not drawn),114.0*,-1.1,5.1,-0.2,0.7,-11.0
CCC(=O)NC(c1ccccc1Cl)c1c(O)ccc2ccccc12 (stereo not drawn),13.3,0.5,6.2,0.1,-0.8,16.6
C=CCN(CC=C)Cc1c(O)ccc2c(=O)c(-c3ccccc3)coc12,94.0*,1.8,8.3,-0.3,0.3,.
Cc1ccc(C2C3CSCC=C3C(C#N)=C(N)C2(C#N)C#N)cc1 (stereo not drawn),89.8*,1.6,0.5,-7.9,0.1,-14.1
CC1Cc2ccccc2N1C(=O)c1cccnc1 (stereo not drawn),4.4,2.1,5.4,-0.4,-0.2,-0.2
CN(C)CC1C2CCC(C2)C1O (stereo not drawn),.,-0.6,.,.,.,-14.8
C/C(=N/NC(=O)c1cc(O)c(O)c(O)c1)c1ccc([N+](=O)[O-])cc1,90.5*,-1.1,.,.,0.0,-37.8
CN(Cc1ccc(Cl)cc1Cl)C(=O)C1CSC2(C)CCC(=O)N12 (stereo not drawn),.,-0.8,.,.,.,-2.1
CC(C)CN(C(=O)Cn1c(Cl)nc2c1c(=O)n(C)c(=O)n2C)C1CCS(=O)(=O)C1 (stereo not drawn),-5.6,-0.3,9.5,-2.5,-1.2,11.4
Cc1nnsc1C(=O)N/N=C/c1ccc2ccccc2c1O,-8.1,-10.8,-14.2,-22.1,115.5*,-95.6
CCOC(=O)c1[nH]c(CN2CCN(c3ccc(OC)cc3)CC2)c(C(=O)OCC)c1C,0.1,0.8,1.5,2.5,0.5,1.9
Cc1ccc(-c2c(C#N)c(N)nc3c2CCCCC3)o1,6.0,3.3,7.6,4.0,0.3,41.0*
CCOC(=O)Cc1nn(CC)c(=O)c2ccccc12,8.9,1.3,1.4,5.1,89.6*,1.2
Cc1cccc(NC(=O)/C(=C\c2ccc([N+](=O)[O-])o2)NC(=O)c2ccc(Cl)cc2)c1,.,3.9,-8.1,-7.1,.,-1.1
CC(C)(C)C(=O)NC(=S)NNC(=O)C(c1ccccc1)c1ccccc1,82.0*,0.4,0.2,7.1,0.1,0.9
Cn1ccc2c(N3CCCCC3)cc3c(c21)C1CCC3O1 (stereo not drawn),.,.,.,.,.,-16.9
O=C(C[C@@H]1CC[C@@H]2[C@H](COC[C@H](O)CN2CCC(F)(F)F)O1)NCc1ccc2c(c1)OCO2,.,.,.,.,.,-4.6
COc1ccc(N(C(=O)c2snc(C(N)=O)c2N)C(C(=O)NCc2ccccc2)c2ccc(O)cc2)cc1OC (stereo not drawn),9.6,-0.8,.,.,0.8,3.8
O=C(NNc1ccc([N+](=O)[O-])cc1)c1ccccc1Cl,92.1*,1.4,3.6,2.6,-0.5,-37.1
CC(=O)Nc1ccc(N2CC(C)(C)C2=O)cc1,71.7*,0.1,9.0,7.7,-0.1,-2.2
Cc1c2ccncc2cc2c1[nH]c1ccccc12,.,-4.0,.,.,.,.
O=C(CC1CC2CCC1C2)Nc1nc(-c2ccccn2)cs1 (stereo not drawn),86.5*,1.4,-4.7,2.8,4.4,-10.7
